Activity calls are given as the source filed them.
Columns and labels:
Assay type in all cases: functional
[1] = system: M14; assay: Growth inhibition of human M14 cells
[2] = system: HL-60(TB); assay: Growth inhibition of human HL60(TB) cells
[3] = system: A498; assay: Growth inhibition of human A498 cells
[4] = system: SK-MEL-2; assay: Growth inhibition of human SK-MEL-2 cells
How it was run: (§1)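 Tested at the NCI in its human disease-oriented in vitro screen of 60 tumour cell lines, following the Monks et al. methods. Activity is expressed as GI50, given as log molar values.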

[5] = system: DLD-1; assay: Growth inhibition of human DLD1 cells
[6] = system: EKVX; assay: Growth inhibition of human EKVX cells
[7] = system: CCRF-CEM; assay: Growth inhibition of human CCRF-CEM cells
[8] = system: MDA-MB-231; assay: Growth inhibition of human MDA-MB-231 cells
[9] = system: SF-539; assay: Growth inhibition of human SF539 cells; how it was run: as §1
[10] = system: HT-29; assay: Growth inhibition of human HT29 cells
[11] = system: RXF 393; assay: Growth inhibition of human […] cells
[12] = system: DMS144; assay: Growth inhibition of human DMS144 cells
[13] = system: SF-295; assay: Growth inhibition of human SF295 cells; how it was run: as §1
[14] = system: Hs-578T; assay: Growth inhibition of human HS578T cells
[15] = system: OVACR5; assay: Growth inhibition of human OVACR5 cells
[16] = system: OVACR4; assay: Growth inhibition of human OVACR4 cells
[17] = system: XF498; assay: Growth inhibition of human XF498 cells; how it was run: as §1
[18] = system: OVACR3; assay: Growth inhibition of human […] cells
[19] = system: Malme-3M; assay: Growth inhibition of human MALME-3M cells
[20] = system: U-251; assay: Growth inhibition of human U251 cells; how it was run: as §1
[21] = system: UACC-62; assay: Growth inhibition of human UACC62 cells; how it was run: as §1
[22] = system: HCC 2998; assay: Growth inhibition of human HCC2998 cells
[23] = system: LXFL 529; assay: Growth inhibition of human LXFL529 cells
[24] = system: SK-MEL-28; assay: Growth inhibition of human SK-MEL-28 cells; how it was run: as §1
[25] = system: IGROV-1; assay: Growth inhibition of human IGROV1 cells
[26] = system: MDA-MB-435; assay: Growth inhibition of human MDA-MB-435 cells
[27] = system: SK-MEL-5; assay: Growth inhibition of human SK-MEL-5 cells; how it was run: as §1
[28] = system: DMS-273; assay: Growth inhibition of human DMS273 cells
[29] = system: SN12C; assay: Growth inhibition of human SN12C cells; how it was run: as §1
[30] = system: HOP-18; assay: Growth inhibition of human HOP18 cells
[31] = system: HOP-62; assay: Growth inhibition of human HOP62 cells
[32] = system: SNB-75; assay: Growth inhibition of human SNB75 cells; how it was run: as §1
[33] = system: A549; assay: Growth inhibition of human A549 cells
[34] = system: NCI/ADR-RES; assay: Growth inhibition of human MCF7/ADR-RES cells
[35] = system: K562; assay: Growth inhibition of human K562 cells
[36] = system: NCI-H522; assay: Growth inhibition of human NCI-H522 cells
[37] = system: 786-0; assay: Growth inhibition of human 786-0 cells
[38] = system: BT-549; assay: Growth inhibition of human BT549 cells
[39] = system: HCT-15; assay: Growth inhibition of human HCT15 cells
[40] = system: NCI-H23; assay: Growth inhibition of human NCI-H23 cells
[41] = system: UO-31; assay: Growth inhibition of human UO31 cells; how it was run: as §1
[42] = system: HOP-92; assay: Growth inhibition of human HOP92 cells
[43] = system: SR; assay: Growth inhibition of human SR cells; how it was run: as §1
[44] = system: MOLT-4; assay: Growth inhibition of human MOLT4 cells
[45] = system: MDA-N; assay: Growth inhibition of human MDA-N cells
[46] = system: SK-OV-3; assay: Growth inhibition of human SK-OV-3 cells; how it was run: as §1
[47] = system: KM12; assay: Growth inhibition of human KM12 cells
[48] = system: DU-145; assay: Growth inhibition of human DU145 cells
[49] = system: PC-3; assay: Growth inhibition of human PC3 cells
[50] = system: TK-10; assay: Growth inhibition of human TK10 cells; how it was run: as §1
[51] = system: ACHN; assay: Growth inhibition of human ACHN cells
[52] = system: SF-268; assay: Growth inhibition of human SF268 cells; how it was run: as §1
[53] = system: COLO 205; assay: Growth inhibition of human COLO205 cells
[54] = system: OVACR8; assay: Growth inhibition of human OVACR8 cells
[55] = system: SNB-19; assay: Growth inhibition of human SNB19 cells; how it was run: as §1
[56] = system: NCI-H322M; assay: Growth inhibition of human NCI-H322M cells
[57] = system: T47D; assay: Growth inhibition of human T47D cells; how it was run: as §1
[58] = system: HCT-116; assay: Growth inhibition of human HCT116 cells
[59] = system: M19-MEL; assay: Growth inhibition of human M19-MEL cells
[60] = system: UACC-257; assay: Growth inhibition of human UACC257 cells; how it was run: as §1
[61] = system: RPMI8266; assay: Growth inhibition of human RPMI8266 cells
[62] = system: NCI-H226; assay: Growth inhibition of human NCI-H226 cells
[63] = system: LOX IMVI; assay: Growth inhibition of human LOX IMVI cells
[64] = system: NCI-H460; assay: Growth inhibition of human NCI-H460 cells
[65] = system: MCF7; assay: Growth inhibition of human MCF7 cells
[66] = system: CAKI-1; assay: Growth inhibition of human CAKI1 cells
[67] = system: SW-620; assay: Growth inhibition of human SW620 cells; how it was run: as §1
[68] = system: KM-20L2; assay: Growth inhibition of human KM20L2 cells

Measured: Activity

COc1ccc2c([nH]c3c(O)c(-c4c(C)cc5c([nH]c6c(CC=C(C)C)c(OC)ccc65)c4O)c(C)cc32)c1CC=C(C)C
inactive: all assays above

COc1cc(Cn2c3ccccc3c3cc(C)c4c(c32)C=CC(C)(CCC=C(C)C)O4)cc2c1[nH]c1ccccc12 (stereo unspecified)
inactive: all assays above
